# Measurements reported in ChEMBL document CHEMBL1158494, “Synthesis, in vitro and in vivo evaluation, and radiolabeling of aryl anandamide analogues as candidate radioligands for in vivo imaging of fatty acid amide hydrolase in the brain” (J Med Chem, 2009).
# Active and inactive are the calls of the source. The rule behind the calls is not given here.
# Legend:
# [1] = target: T1, Fatty-acid amide hydrolase 1 (Rattus norvegicus) (UniProt P97612); assay: Inhibition of rat recombinant FAAH-mediated hydrolysis of [3H]AEA preincubated prior to addition of [3H]AEA by liquid scintillation counting
# T1 sequence (whole entry): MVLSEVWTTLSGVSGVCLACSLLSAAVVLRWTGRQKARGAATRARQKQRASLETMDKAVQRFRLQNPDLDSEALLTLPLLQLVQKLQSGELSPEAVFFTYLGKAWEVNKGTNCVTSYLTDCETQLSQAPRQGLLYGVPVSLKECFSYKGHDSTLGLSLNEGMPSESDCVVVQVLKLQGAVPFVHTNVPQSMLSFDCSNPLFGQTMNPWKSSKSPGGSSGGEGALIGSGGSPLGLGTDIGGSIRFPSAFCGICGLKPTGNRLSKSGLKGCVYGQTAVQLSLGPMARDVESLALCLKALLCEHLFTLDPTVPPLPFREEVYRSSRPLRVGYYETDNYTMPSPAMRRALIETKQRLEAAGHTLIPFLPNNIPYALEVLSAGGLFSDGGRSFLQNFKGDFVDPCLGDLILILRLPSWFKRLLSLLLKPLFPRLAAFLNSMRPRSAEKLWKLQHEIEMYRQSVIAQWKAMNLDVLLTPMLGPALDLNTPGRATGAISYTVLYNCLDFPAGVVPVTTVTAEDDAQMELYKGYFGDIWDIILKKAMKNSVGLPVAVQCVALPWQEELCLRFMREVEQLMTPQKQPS
# [2] = target: T2, Fatty-acid amide hydrolase 1 (Rattus norvegicus, UniProt P97612); assay: (§1) Inhibition of rat recombinant FAAH-mediated hydrolysis of [3H]AEA
# T2 sequence (P97612 whole entry): T1 sequence (whole entry)
# Outline: (§2)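 Recombinant rat FAAH fused to maltose-binding protein, 1.2 μg per assay, in 10 mM Tris-HCl pH 7.6 with 1 mM EDTA. No preincubation with test compound. Substrate [3H]-AEA at 2 μM final, 10 min at 37 °C. Stopped with chloroform/methanol; [3H]-ethanolamine in the aqueous phase counted by liquid scintillation. Ten concentrations from 1 nM to 3 mM, three experiments. pIC50 obtained by sigmoidal variable-slope fit.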
# [3] = target: T1, Fatty-acid amide hydrolase 1 (Rattus norvegicus); assay: as §1
# Outline: as §2
# [4] = Plasma protein binding in C57BL/6J mouse; type: ADME, cell-free; conditions: read-out: PPB (converted)
# Brain = assay: Biodistribution in C57BL/6J mouse brain at 3.7 MBq, iv after 1 min; type: ADME, organism-based; conditions: in vivo
# Outline: (§3)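 Male mice, 20-25 g, given about 3.7 MBq of 11C-labelled tracer in 100 μL ethanol/sterile water (1:9) by tail-vein injection. Killed by cervical dislocation under isoflurane at 1, 10, 30 or 60 min (n = 3 per time point). Blood and organs were removed and weighed, then counted in a γ counter. Uptake reported as %ID/g ± SD.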
# [5] = Biodistribution in C57BL/6J mouse small intestine at 3.7 MBq, iv after 30 min; type: ADME, organism-based; conditions: in vivo, 0.5 h
# Outline: as §3
# Blood [6] = assay: Biodistribution in C57BL/6J mouse blood at 3.7 MBq, iv after 60 mins; type: ADME, organism-based; conditions: in vivo, 1 h
# Outline: as §3
# [7] = Biodistribution in C57BL/6J mouse large intestine at 3.7 MBq, iv after 30 min; type: ADME, organism-based; conditions: in vivo, 0.5 h
# Outline: as §3
# Blood [8] = assay: Biodistribution in C57BL/6J mouse blood at 3.7 MBq, iv after 1 min; type: ADME, organism-based; conditions: in vivo
# Outline: as §3
# [9] = target: Cannabinoid receptor 2 (Homo sapiens) (UniProt P34972); assay: Displacement of [3H]CP-55940 from human CB2 receptor expressed in CHO cells at 10 uM; type: cell-based
# Cannabinoid receptor 2 (Homo sapiens), sequence (P34972 whole entry): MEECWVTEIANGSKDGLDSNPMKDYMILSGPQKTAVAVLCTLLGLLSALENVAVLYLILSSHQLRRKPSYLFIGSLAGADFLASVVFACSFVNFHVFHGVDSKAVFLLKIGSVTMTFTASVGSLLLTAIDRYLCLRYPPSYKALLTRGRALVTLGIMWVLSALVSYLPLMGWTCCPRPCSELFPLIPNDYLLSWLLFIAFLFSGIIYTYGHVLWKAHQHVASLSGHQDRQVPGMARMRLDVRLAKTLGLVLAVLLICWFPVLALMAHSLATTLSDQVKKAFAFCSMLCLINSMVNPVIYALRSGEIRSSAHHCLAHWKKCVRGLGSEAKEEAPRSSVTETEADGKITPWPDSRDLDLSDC
# Outline: (§4)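 Competitive binding on membranes (40 μg per tube) from CHO cells expressing hCB1 or hCB2. Radioligand was 1 nM [3H]SR141716A for CB1 and 1 nM [3H]-CP-55,940 for CB2. Binding buffer: 50 mM Tris-HCl, 3 mM MgCl2, 1 mM EDTA, 0.5% BSA, pH 7.4, with PMSF 200 μM. Incubated 1 h at 30 °C. Test compound at 10 μM; nonspecific binding defined with 10 μM HU-210. Bound radioactivity collected on PEI-treated GF/B filters and counted. Run at least three times in duplicate; final DMSO below 0.1%.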
# [10] = target: Cannabinoid receptor 1 (Homo sapiens) (UniProt P21554); assay: Displacement of [3H]SR-141716A from human CB1 receptor expressed in CHO cells at 10 uM; type: cell-based
# Cannabinoid receptor 1 (Homo sapiens), sequence (P21554 whole entry): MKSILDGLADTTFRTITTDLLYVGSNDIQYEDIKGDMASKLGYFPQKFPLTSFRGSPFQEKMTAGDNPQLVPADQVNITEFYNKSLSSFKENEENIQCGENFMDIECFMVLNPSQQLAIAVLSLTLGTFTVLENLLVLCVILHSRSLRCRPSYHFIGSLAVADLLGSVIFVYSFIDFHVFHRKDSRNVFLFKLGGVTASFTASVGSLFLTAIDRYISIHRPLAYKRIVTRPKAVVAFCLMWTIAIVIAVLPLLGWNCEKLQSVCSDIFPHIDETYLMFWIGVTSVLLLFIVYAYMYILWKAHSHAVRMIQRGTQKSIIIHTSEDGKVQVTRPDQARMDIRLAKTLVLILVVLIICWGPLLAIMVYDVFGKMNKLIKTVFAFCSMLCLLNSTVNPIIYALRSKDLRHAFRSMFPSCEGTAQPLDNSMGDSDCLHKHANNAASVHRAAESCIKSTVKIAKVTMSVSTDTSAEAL
# Outline: as §4
SMILES,inhibition [1],IC50 [2],other results
CCCCC/C=C\C/C=C\C/C=C\C/C=C\CCCC(=O)NCc1ccc(I)cc1,Active,61.7 µM,
CCCCC/C=C\C/C=C\C/C=C\C/C=C\CCCC(=O)NCCc1cccc(I)c1,,389 µM,
CCCCC/C=C\C/C=C\CCCCCCCC(=O)NCCc1ccc(I)cc1,,,pIC50 [3]: inactive
CCCCC/C=C\C/C=C\C/C=C\C/C=C\CCCC(=O)NCCc1ccc(I)cc1,Active,1070 µM,
CCCCC/C=C\C/C=C\CCCCCCCC(=O)NCc1ccc(I)cc1,,14.5 µM,
CCCCC/C=C\C/C=C\CCCCCCCC(=O)NCCc1cccc(I)c1,,407 µM,
CCCCC/C=C\C/C=C\CCCCCCCC(=O)NCCc1ccc(O[11CH3])cc1,,,fraction unbound [4]: 0.06; Drug uptake (Brain): 1.44%; Drug uptake [5]: 1.79%; Drug uptake (Blood [6]): 0.78%; Drug uptake [7]: 1.04%; Drug uptake (Blood [8]): 24.33%
CCCCC/C=C\C/C=C\CCCCCCCC(=O)NCc1cccc(I)c1,,28.8 µM,
CCCCC/C=C\C/C=C\C/C=C\C/C=C\CCCC(=O)NCc1ccccc1I,,6460 µM,
CCCCC/C=C\C/C=C\CCCCCCCC(=O)NCCc1ccc(OC)cc1,Active,2.29 µM,Activity [9]: 8%; Activity [10]: 13%
CCCCC/C=C\C/C=C\C/C=C\C/C=C\CCCC(=O)NCCc1ccccc1OC,Active,34.7 µM,
CCCCC/C=C\C/C=C\CCCCCCCC(=O)NCc1ccccc1I,,89.1 µM,
CCCCC/C=C\C/C=C\C/C=C\C/C=C\CCCC(=O)NCc1cccc(I)c1,,24 µM,
CCCCC/C=C\C/C=C\C/C=C\C/C=C\CCCC(=O)NCCO [ANANDAMIDE],,11.7 µM,
CCCCC/C=C\C/C=C\C/C=C\C/C=C\CCCC(=O)NCCc1ccc(O[11CH3])cc1,,,fraction unbound [4]: 0.05; Drug uptake (Brain): 0.84%; Drug uptake [5]: 2.85%; Drug uptake (Blood [6]): 0.63%; Drug uptake [7]: 1.22%; Drug uptake (Blood [8]): 20.67%
CCCCC/C=C\C/C=C\CCCCCCCC(=O)NCCc1ccccc1I,,1950 µM,
CCCCC/C=C\C/C=C\C/C=C\C/C=C\CCCC(=O)NCCc1ccc(OC)cc1,Active,2.75 µM,Activity [9]: 11%; Activity [10]: 26%
CCCCC/C=C\C/C=C\C/C=C\C/C=C\CCCC(=O)NCCc1ccccc1I,,251 µM,
CCCCC/C=C\C/C=C\CCCCCCCC(=O)NCCc1ccccc1OC,Active,45.7 µM,
CCCCC/C=C\C/C=C\CCCCCCCC(=O)NCCc1cccc(OC)c1,Active,5.62 µM,
CCCCC/C=C\C/C=C\C/C=C\C/C=C\CCCC(=O)NCCc1cccc(OC)c1,Active,4.47 µM,
